The species named for data set [1] is Gallus gallus. The experiment in a line: Effect on reduced chicken lysozyme folding activity assessed as maximal activity at 8 mM at pH 6. Details: scale not given: the % may be the effect or the level left. The method in brief:
(§1)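 Denatured reduced lysozyme (DTE-reduced in 6 M GdnHCl, desalted) diluted 100-fold to 7 µM (0.1 mg/mL) into deoxygenated 0.1 M Bis–Tris pH 6.0, 1 mM EDTA, 0.5 M GdnHCl, 0.2 mM GSSG plus aromatic thiol, 25 °C. Aliquots assayed over time by lysis of M. lysodeikticus (450 nm light scattering, 2 min slope). Curves fit to y=A(1−e^−kt), A = maximal %activity; at least four assays on separate days, standard deviation.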

Data set [2] can be described thus: Dissociation constant, pKa of the compound. The format is physicochemical.
The species entered for data set [3] is Gallus gallus. The data set is described as follows: Effect on reduced chicken lysozyme folding activity assessed as maximal activity at 15 mM at pH 7. Details: scale not given: the % may be the effect or the level left. The method in brief: (§2)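 Denatured reduced lysozyme diluted 100-fold to 7 µM into deoxygenated 0.1 M Bis–Tris propane pH 7.0, 1 mM EDTA, 0.5 M GdnHCl, 0.2 mM GSSG plus aromatic thiol, 25 °C. Timed aliquots assayed for lytic activity on M. lysodeikticus (decrease in 450 nm scattering over 2 min). Fit to y=A(1−e^−kt), A = maximal %activity; at least seven independent assays on separate days.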

Data set [4] is filed under the species Gallus gallus. The data set is described as follows: Effect on reduced chicken lysozyme folding activity assessed as maximal activity at 15 mM at pH 6. Details: scale not given: the % may be the effect or the level left. The method in brief: as §1
Data set [5] is filed under the species Gallus gallus. The experiment in a line: Effect on reduced chicken lysozyme folding activity assessed as maximal activity at 20 mM at pH 7. Details: scale not given: the % may be the effect or the level left. The method in brief:
as §2

For data set [6], the species on record is Gallus gallus. The data set is described as follows: Effect on reduced chicken lysozyme folding activity assessed as maximal activity at 8 mM at pH 7. Details: scale not given: the % may be the effect or the level left. The method in brief: as §2
For data set [7], the species on record is Gallus gallus. The experiment in a line: Effect on reduced chicken lysozyme folding activity assessed as maximal activity at 20 mM at pH 6. Details: scale not given: the % may be the effect or the level left. Put shortly:
as §1

One may read the pKa as the pH at which an ionisable group is half protonated. On to `O=P(O)(O)Cc1ccc(S)cc1`, for which the Activity in the data set filed under Gallus gallus [1] and in the data set listed under Gallus gallus [3] was 67% each time. Moreover, in data set [2], the pKa stood at 6.6.

For `O=S(=O)(O)c1ccc(S)cc1`, the results for the Activity in the data set listed under Gallus gallus [4] and in the data set listed under Gallus gallus [5] were 50% and 62%, respectively. In addition, the pKa in data set [2] is 5.7.

Turning to `O=C(O)Cc1ccc(S)cc1`, the Activity was determined as 45% in the data set filed under Gallus gallus [6] and 16% in the data set filed under Gallus gallus [1].

In turn, `C[N+](C)(C)Cc1ccc(S)cc1` came in with a pKa in data set [2] of 5.5. The Activity turned out to be 72% in the data set listed under Gallus gallus [5] and 85% in the data set listed under Gallus gallus [7].

For `O=C(O)c1ccc(S)cc1`, the Activity amounted to 70% in the data set listed under Gallus gallus [6] and 60% in the data set filed under Gallus gallus [1]. This compound showed a pKa in data set [2] of 5.95.

The values above are taken from ChEMBL document CHEMBL1141642, “Rate enhancement of the oxidative folding of lysozyme by the use of aromatic thiol containing redox buffers” (Bioorg Med Chem, 2008).
